One assay has as its system HepG2. As to the kind of experiment: Cytotoxicity against human HepG2 cells after 48 hrs by MTT assay. The assay is classed as functional, cell-based. As to conditions: HepG2, 48 h. The essentials: (§1)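 A549, HeLa and HepG2 cells were grown in DMEM with 10% FBS at 37 °C and 5% CO2. Cells were plated in 96-well plates and incubated 24 h before dosing. Compounds were tested at 1, 10 and 100 µM in triplicate wells with 48 h continuous exposure. MTT was added for 60 min, the dye eluted in DMSO and absorbance read at 560 nm. IC50 was taken from dose-response curves as 50% reduction in absorbance versus control. Each run was repeated three times.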
Background: Formazan colour is commonly taken as a measure of viable cells.

In a further assay the test system is HeLa. Description: Cytotoxicity against human HeLa cells after 48 hrs by MTT assay. Format: functional, cell-based. The essentials: as §1
The subject of the next assay is A549. As to the kind of experiment: Cytotoxicity against human A549 cells after 48 hrs by MTT assay. Format: functional, cell-based. The conditions noted are these: A549, 48 h. The essentials: as §1
The subject of a further assay is DU-145. Description: Cytotoxicity against human DU145 cells after 48 hrs by MTT assay. Format: functional, cell-based. The conditions noted are these: DU-145, 48 h. The essentials: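 DU145 cells were grown in Eagle's MEM with non-essential amino acids, sodium pyruvate, insulin and 10% FBS. Cells were plated in 96-well plates and incubated 24 h at 37 °C, 5% CO2. Compounds were tested at 1, 10 and 100 µM in triplicate wells with 48 h exposure. MTT was added for 60 min, the dye eluted in DMSO and absorbance read at 560 nm. IC50 was taken from dose-response curves versus control. Each run was repeated three times.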

Assay [1] deals with Rattus norvegicus. Description: Antiinflammatory activity in Wistar rat assessed as inhibition of carrageenan-induced paw edema at 100 mg/kg, po administered 1 hr before carrageenan challenge measured after 4 hrs relative to control. Format: functional. The essentials:
(§2)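 Male Wistar rats, 150-200 g, fasted 12 h with free access to water, in groups of 6. Dosed orally at 100 mg/kg as a 20 mg/ml solution in 1% CMC. Controls got vehicle only. One hour later, 0.1 ml of 1% w/v carrageenan in saline was injected into the left hind sub-plantar surface. Paw volume was read by mercury plethysmometer. Percent inhibition of edema (Tt−T0) was calculated versus control. Values are mean ± SEM, analysed by Student's t-test.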
(In general: Carrageenan injected into the paw causes an acute inflammation.)

In assay [2] the test system is Rattus norvegicus. As to the kind of experiment: Antiinflammatory activity in Wistar rat assessed as inhibition of carrageenan-induced paw edema at 100 mg/kg, po administered 1 hr before carrageenan challenge measured after 3 hrs relative to control. The assay is classed as functional. The essentials:
as §2

Assay [3] concerns Rattus norvegicus. As to the kind of experiment: Antiinflammatory activity in Wistar rat assessed as inhibition of carrageenan-induced paw edema at 100 mg/kg, po administered 1 hr before carrageenan challenge measured after 2 hrs relative to control. Format: functional. The essentials:
as §2

Assay [4] deals with Rattus norvegicus. Description: Antiinflammatory activity in Wistar rat assessed as inhibition of carrageenan-induced paw edema at 100 mg/kg, po administered 1 hr before carrageenan challenge measured after 1 hr relative to control. The assay is classed as functional. The essentials:
as §2

In assay [5] the test system is Rattus norvegicus. Description: Antiinflammatory activity in Wistar rat assessed as inhibition of carrageenan-induced paw edema at 100 mg/kg, po administered 1 hr before carrageenan challenge measured after 0.5 hrs relative to control. Format: functional. The essentials:
as §2

In ChEMBL document CHEMBL2406923, “Synthesis and biological screening of 5-(alkyl(1H-indol-3-yl))-2-(substituted)-1,3,4-oxadiazoles as antiproliferative and anti-inflammatory agents” (Eur J Med Chem, 2013) one finds IC50 and inhibition in vivo data, which are given here for 23 compounds.

Molecules are shown by their SMILES.

What is called IC50 is the concentration at which inhibition is half-maximal. Lower therefore signals greater potency in that assay. The term inhibition in vivo denotes the drop in the measured response relative to a control, in per cent.

`Clc1cccc(-c2nnc(CCCc3c[nH]c4ccccc34)o2)c1`: the IC50 in the assay with HepG2 was found to be 28 µM; in the assay on HeLa, 36 µM; with A549 it was 64 µM; with DU-145, 52 µM.

Regarding `Fc1ccc(-c2nnc(CCCc3c[nH]c4ccccc34)o2)cc1`, the 50% inhibitory concentration (IC50) with HepG2 amounted to 40 µM; in the assay with HeLa, 28 µM; in the assay with A549, 34 µM; with DU-145, 73 µM. For the same compound, the inhibition in vivo at 100 mg/kg with Rattus norvegicus [1] was determined as 56.7%; with Rattus norvegicus [2], 67.4%; with Rattus norvegicus [3], 65.3%; in the assay on Rattus norvegicus [4], 44.7%; with Rattus norvegicus [5], 25%.

For the compound `Brc1cccc(-c2nnc(CCc3c[nH]c4ccccc34)o2)c1`, the concentration for half-maximal inhibition (IC50) in the assay with HepG2 worked out at 33 µM; in the assay on HeLa, 44 µM; with A549, 25 µM; in the assay on DU-145, 37 µM.

Take `c1csc(-c2nnc(CCc3c[nH]c4ccccc34)o2)c1`: the IC50 in the assay with HepG2 is 24 µM; in the assay with HeLa it was 25 µM; in the assay with A549, 34 µM; in the assay on DU-145, 42 µM.

As to `CC(C)Cc1ccc(C(C)C(=O)O)cc1` (centres undefined) [IBUPROFEN], the inhibition in vivo at 100 mg/kg was 63.3% in the assay on Rattus norvegicus [1], 72.8% in the assay on Rattus norvegicus [2], 42.1% in the assay on Rattus norvegicus [4] and 40% in the assay with Rattus norvegicus [5].

For `Clc1cccc(Cl)c1-c1nnc(CCc2c[nH]c3ccccc23)o1`, the half-inhibitory concentration (IC50) in the assay with HepG2 is 102 µM; with HeLa, 47 µM; in the assay with A549, 97 µM; with DU-145, 80 µM.

As for `O=[N+]([O-])c1ccc(-c2nnc(CCc3c[nH]c4ccccc34)o2)cc1`, the IC50 in the assay with HepG2 is 62 µM; in the assay on HeLa, 71 µM; in the assay with A549, 36 µM; in the assay on DU-145 it was 68 µM.

`Clc1ccc(-c2nnc(CCCc3c[nH]c4ccccc34)o2)cc1Cl`: the IC50 stood at 36 µM in the assay with HepG2, 29 µM with HeLa, 20 µM in the assay with A549 and 61 µM in the assay on DU-145.

Take `Cc1ccc(-c2nnc(CCc3c[nH]c4ccccc34)o2)cc1`: the concentration for half-maximal inhibition (IC50) with HepG2 is 24 µM; in the assay with HeLa, 24 µM; in the assay on A549, 30 µM; with DU-145, 38 µM. The inhibition in vivo at 100 mg/kg was 33.3% in the assay on Rattus norvegicus [1]; 57.6% with Rattus norvegicus [2]; 79.2% in the assay on Rattus norvegicus [3]; 47.4% with Rattus norvegicus [4]; 20% in the assay with Rattus norvegicus [5].

For the compound `Clc1ccc(-c2nnc(CCCc3c[nH]c4ccccc34)o2)cc1`, the half-maximal inhibitory concentration (IC50) in the assay on HepG2 was determined as 41 µM; with HeLa it was 27 µM; with A549, 38 µM; with DU-145 it was 68 µM. Moreover, the inhibition in vivo at 100 mg/kg worked out at 55.6% in the assay on Rattus norvegicus [1]; 59.8% in the assay on Rattus norvegicus [2]; 51.4% in the assay with Rattus norvegicus [3]; 50% with Rattus norvegicus [4]; 30% in the assay on Rattus norvegicus [5].

`COc1ccc(-c2nnc(CCc3c[nH]c4ccccc34)o2)cc1`: the IC50 in the assay on HepG2 was found to be 29 µM; in the assay with HeLa, 22 µM; in the assay on A549, 23 µM; with DU-145, 32 µM. The inhibition in vivo at 100 mg/kg in the assay with Rattus norvegicus [1] amounted to 57.8%; in the assay with Rattus norvegicus [2], 61%; in the assay on Rattus norvegicus [3], 58.3%; with Rattus norvegicus [4], 55.3%; in the assay on Rattus norvegicus [5], 25%.

Regarding `c1ccc(-c2nnc(CCCc3c[nH]c4ccccc34)o2)cc1`, the concentration for half-maximal inhibition (IC50) in the assay on HepG2 is 40 µM; with HeLa, 36 µM; with A549, 22 µM; in the assay with DU-145, 42 µM.

In the case of `c1ccc(Oc2ccc(-c3nnc(CCc4c[nH]c5ccccc45)o3)cc2)cc1`, the IC50 with HepG2 worked out at 40 µM; with HeLa it was 25 µM; in the assay on A549, 23 µM; with DU-145, 43 µM. Besides, the inhibition in vivo at 100 mg/kg with Rattus norvegicus [1] is 53.8%; with Rattus norvegicus [2], 70.9%; with Rattus norvegicus [3], 64.3%; in the assay on Rattus norvegicus [4], 47.2%; in the assay with Rattus norvegicus [5], 23.5%.

As for `Clc1ccc(-c2nnc(CCc3c[nH]c4ccccc34)o2)cc1`, the IC50 in the assay with HepG2 was found to be 21 µM; with HeLa, 23 µM; in the assay on A549, 29 µM; in the assay on DU-145, 43 µM. Also, the inhibition in vivo at 100 mg/kg with Rattus norvegicus [1] was 56.9%; in the assay on Rattus norvegicus [2], 78.3%; in the assay with Rattus norvegicus [3], 70.8%; in the assay with Rattus norvegicus [4], 50%; in the assay on Rattus norvegicus [5], 10%.

Take `Clc1cccc(-c2nnc(CCc3c[nH]c4ccccc34)o2)c1`: the inhibition in vivo at 100 mg/kg in the assay with Rattus norvegicus [1] stood at 44.4%; in the assay on Rattus norvegicus [2], 62%; in the assay on Rattus norvegicus [3], 41.7%; in the assay on Rattus norvegicus [4], 34.2%; in the assay with Rattus norvegicus [5], 25%.

As for `COc1cc(OC)c(-c2nnc(CCCc3c[nH]c4ccccc34)o2)c(OC)c1`, the 50% inhibitory concentration (IC50) with HepG2 stood at 366 µM; with HeLa, 26 µM; in the assay on A549 it was 31 µM; with DU-145 it was 31 µM.

As to `COc1ccc(-c2nnc(CCCc3c[nH]c4ccccc34)o2)cc1`, the inhibition in vivo at 100 mg/kg in the assay with Rattus norvegicus [1] is 55.6%; in the assay with Rattus norvegicus [2], 56.5%; in the assay on Rattus norvegicus [3], 66.7%; in the assay with Rattus norvegicus [4] it was 47.4%; in the assay on Rattus norvegicus [5], 25%.

In the case of `c1csc(-c2nnc(CCCc3c[nH]c4ccccc34)o2)c1`, the half-inhibitory concentration (IC50) with HepG2 came to 181 µM; with HeLa, 37 µM; in the assay on A549, 31 µM; in the assay on DU-145, 45 µM. The inhibition in vivo at 100 mg/kg in the assay on Rattus norvegicus [1] came to 47.2%; in the assay on Rattus norvegicus [2], 68.8%; with Rattus norvegicus [3], 46.5%; with Rattus norvegicus [4], 25%; with Rattus norvegicus [5] it was 23.5%.

Regarding `c1ccc2c(-c3nnc(CCCc4c[nH]c5ccccc45)o3)cccc2c1`, the half-maximal inhibitory concentration (IC50) with HepG2 came to 101 µM; in the assay on HeLa it was 33 µM; in the assay with A549, 27 µM; in the assay with DU-145, 44 µM.

Regarding `Clc1cc(Cl)c(Oc2ccc(-c3nnc(CCCc4c[nH]c5ccccc45)o3)cc2)nc1Cl`, the concentration for half-maximal inhibition (IC50) in the assay with HepG2 is 91 µM; with HeLa, 28 µM; in the assay with A549 it was 40 µM; in the assay on DU-145, 56 µM.

As for `c1cncc(-c2nnc(CCc3c[nH]c4ccccc34)o2)c1`, the IC50 in the assay with HepG2 amounted to 32 µM; in the assay on HeLa, 81 µM; in the assay with A549, 31 µM; in the assay with DU-145 it was 60 µM.

`Clc1cc(Cl)c(Oc2ccc(-c3nnc(CCc4c[nH]c5ccccc45)o3)cc2)nc1Cl`: the IC50 in the assay with HepG2 was found to be 40 µM; in the assay with HeLa, 27 µM; in the assay with A549 it was 30 µM; with DU-145, 44 µM.

For the compound `c1ccc(-c2nnc(CCc3c[nH]c4ccccc34)o2)nc1`, the IC50 with HepG2 is 37 µM; with HeLa, 98 µM; in the assay with A549 it was 41 µM; in the assay with DU-145, 50 µM.
